ChEMBL document CHEMBL1153264, “(1,2,3-Triazol-4-yl)benzenamines: synthesis and activity against VEGF receptors 1 and 2” (Bioorg Med Chem Lett, 2009)

Assays:
[1] = target: Proto-oncogene tyrosine-protein kinase Src (Homo sapiens) (UniProt P12931); assay: Inhibition of Src at 10 uM
[2] = target: Aurora kinase B (Homo sapiens) (UniProt Q96GD4); assay: Inhibition of Aurora B at 10 uM
[3] = target: Receptor tyrosine-protein kinase erbB-2 (Homo sapiens) (UniProt P04626); assay: Inhibition of ErbB2 at 10 uM
[4] = target: Serine/threonine-protein kinase PLK1 (Homo sapiens) (UniProt P53350); assay: Inhibition of Plk1 at 10 uM
[5] = target: Glycogen synthase kinase-3 beta (Homo sapiens) (UniProt P49841); assay: Inhibition of GSK3-beta at 10 uM
Glycogen synthase kinase-3 beta (Homo sapiens), sequence (P49841 whole entry, looked up): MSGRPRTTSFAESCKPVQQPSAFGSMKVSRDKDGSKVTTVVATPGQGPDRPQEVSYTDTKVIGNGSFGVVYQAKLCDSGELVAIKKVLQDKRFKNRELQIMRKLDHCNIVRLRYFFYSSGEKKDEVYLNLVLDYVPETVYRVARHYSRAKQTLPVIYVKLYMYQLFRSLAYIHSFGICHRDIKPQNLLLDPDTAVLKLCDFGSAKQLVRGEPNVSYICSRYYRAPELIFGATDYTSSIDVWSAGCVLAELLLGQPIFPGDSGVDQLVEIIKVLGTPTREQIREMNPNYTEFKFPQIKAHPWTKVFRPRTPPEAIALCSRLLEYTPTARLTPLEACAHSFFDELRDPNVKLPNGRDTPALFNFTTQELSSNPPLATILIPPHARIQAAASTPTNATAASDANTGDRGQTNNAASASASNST

[6] = target: Cyclin-dependent kinase 2 (Homo sapiens) (UniProt P24941); assay: Inhibition of Cdk2 at 10 uM
[7] = target: Bcr/Abl fusion protein (Homo sapiens) (UniProt P00519+P11274); assay: Inhibition of Bcr-Abl at 10 uM; format: protein assay
[8] = target: Epidermal growth factor receptor (Homo sapiens) (UniProt P00533); assay: Inhibition of EGFR at 10 uM
[9] = target: Receptor-type tyrosine-protein kinase FLT3 (Homo sapiens) (UniProt P36888); assay: Inhibition of Flt3 at 10 uM
[10] = target: T1, Vascular endothelial growth factor receptor 2 (Homo sapiens, UniProt P35968); assay: Inhibition of VEGF-induced phosphorylation of VEGFR2 by cell-based ELISA
T1 sequence (P35968 whole entry): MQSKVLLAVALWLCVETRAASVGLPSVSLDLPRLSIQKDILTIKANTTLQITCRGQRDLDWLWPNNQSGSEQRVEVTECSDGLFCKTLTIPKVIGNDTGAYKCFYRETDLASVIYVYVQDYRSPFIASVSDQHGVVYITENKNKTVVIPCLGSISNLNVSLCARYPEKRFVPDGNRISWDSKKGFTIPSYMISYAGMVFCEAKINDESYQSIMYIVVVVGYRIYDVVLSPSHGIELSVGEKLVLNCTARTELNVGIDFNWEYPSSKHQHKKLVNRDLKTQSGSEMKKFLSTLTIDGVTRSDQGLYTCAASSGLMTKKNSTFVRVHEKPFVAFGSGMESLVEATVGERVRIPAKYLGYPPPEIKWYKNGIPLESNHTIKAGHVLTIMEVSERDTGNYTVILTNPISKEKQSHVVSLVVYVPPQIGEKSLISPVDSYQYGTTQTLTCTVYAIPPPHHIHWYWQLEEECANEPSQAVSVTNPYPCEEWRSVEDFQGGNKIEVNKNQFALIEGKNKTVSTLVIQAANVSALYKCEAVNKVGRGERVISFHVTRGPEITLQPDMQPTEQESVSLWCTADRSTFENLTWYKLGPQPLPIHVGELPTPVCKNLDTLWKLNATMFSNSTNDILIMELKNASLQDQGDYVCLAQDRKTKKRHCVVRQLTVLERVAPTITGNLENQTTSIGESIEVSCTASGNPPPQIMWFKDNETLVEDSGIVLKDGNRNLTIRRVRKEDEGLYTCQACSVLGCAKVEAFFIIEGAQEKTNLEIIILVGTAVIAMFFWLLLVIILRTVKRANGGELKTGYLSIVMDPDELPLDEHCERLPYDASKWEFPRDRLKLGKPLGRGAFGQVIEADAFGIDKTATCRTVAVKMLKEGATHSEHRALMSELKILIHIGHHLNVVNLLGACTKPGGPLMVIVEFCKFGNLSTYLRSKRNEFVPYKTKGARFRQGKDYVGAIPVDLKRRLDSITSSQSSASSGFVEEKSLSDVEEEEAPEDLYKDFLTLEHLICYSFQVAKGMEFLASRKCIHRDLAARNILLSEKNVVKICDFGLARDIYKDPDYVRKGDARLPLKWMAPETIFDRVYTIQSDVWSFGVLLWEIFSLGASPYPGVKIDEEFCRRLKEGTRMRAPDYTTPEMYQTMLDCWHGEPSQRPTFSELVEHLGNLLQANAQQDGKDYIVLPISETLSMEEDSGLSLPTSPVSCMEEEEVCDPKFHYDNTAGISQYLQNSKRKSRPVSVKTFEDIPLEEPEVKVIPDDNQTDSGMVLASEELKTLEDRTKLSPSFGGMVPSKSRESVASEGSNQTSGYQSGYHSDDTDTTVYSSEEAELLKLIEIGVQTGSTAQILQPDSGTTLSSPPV

[11] = target: Insulin-like growth factor 1 receptor (Homo sapiens) (UniProt P08069); assay: Inhibition of IGF1R at 10 uM
[12] = target: T1, Vascular endothelial growth factor receptor 2; assay: Binding affinity to VEGFR2 at IC90 in presence of ATP
Outline: (§1)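 ATP competition assay with VEGFR-2. Five concentrations of ³²P ATP across 0-100 µM, each incubated with enzyme for 45 min at RT. Inhibitor was absent or present at two fixed levels.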

[13] = target: Hepatocyte growth factor receptor (Homo sapiens) (UniProt P08581); assay: Inhibition of c-Met at 10 uM
Hepatocyte growth factor receptor (Homo sapiens), sequence (P08581 whole entry): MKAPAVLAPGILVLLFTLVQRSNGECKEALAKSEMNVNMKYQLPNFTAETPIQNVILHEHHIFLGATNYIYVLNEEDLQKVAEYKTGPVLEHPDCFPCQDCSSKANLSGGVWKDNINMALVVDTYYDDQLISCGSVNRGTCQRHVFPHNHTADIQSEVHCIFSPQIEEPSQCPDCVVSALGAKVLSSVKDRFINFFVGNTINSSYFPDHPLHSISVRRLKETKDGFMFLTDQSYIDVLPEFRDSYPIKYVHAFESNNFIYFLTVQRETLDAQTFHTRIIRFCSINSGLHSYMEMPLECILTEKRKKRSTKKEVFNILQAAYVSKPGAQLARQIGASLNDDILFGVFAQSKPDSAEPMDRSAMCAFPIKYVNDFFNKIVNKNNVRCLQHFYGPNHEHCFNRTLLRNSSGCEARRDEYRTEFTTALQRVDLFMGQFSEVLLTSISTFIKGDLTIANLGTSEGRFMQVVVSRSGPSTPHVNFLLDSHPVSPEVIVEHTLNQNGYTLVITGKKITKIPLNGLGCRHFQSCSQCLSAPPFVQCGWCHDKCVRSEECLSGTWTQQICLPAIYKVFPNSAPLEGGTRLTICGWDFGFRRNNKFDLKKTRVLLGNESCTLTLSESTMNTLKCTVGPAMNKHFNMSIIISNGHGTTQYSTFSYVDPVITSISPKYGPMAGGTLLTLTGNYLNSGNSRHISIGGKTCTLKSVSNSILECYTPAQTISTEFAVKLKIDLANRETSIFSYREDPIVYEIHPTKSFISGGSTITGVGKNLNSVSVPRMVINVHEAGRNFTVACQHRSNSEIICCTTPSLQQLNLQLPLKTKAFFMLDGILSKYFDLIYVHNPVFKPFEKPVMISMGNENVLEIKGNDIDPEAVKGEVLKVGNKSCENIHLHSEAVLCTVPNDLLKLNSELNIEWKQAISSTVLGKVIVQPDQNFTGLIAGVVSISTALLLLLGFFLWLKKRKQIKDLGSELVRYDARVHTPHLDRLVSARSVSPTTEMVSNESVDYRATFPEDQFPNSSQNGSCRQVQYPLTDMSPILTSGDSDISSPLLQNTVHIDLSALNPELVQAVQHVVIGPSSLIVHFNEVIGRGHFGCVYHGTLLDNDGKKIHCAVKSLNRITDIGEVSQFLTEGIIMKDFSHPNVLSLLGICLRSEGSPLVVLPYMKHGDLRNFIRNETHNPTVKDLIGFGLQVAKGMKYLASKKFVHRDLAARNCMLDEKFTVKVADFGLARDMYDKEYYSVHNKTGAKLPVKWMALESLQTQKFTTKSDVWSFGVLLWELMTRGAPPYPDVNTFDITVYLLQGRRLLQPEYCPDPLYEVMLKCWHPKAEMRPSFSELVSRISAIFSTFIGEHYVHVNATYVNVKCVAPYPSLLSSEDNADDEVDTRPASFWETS

[14] = target: Fibroblast growth factor receptor 1 (Homo sapiens) (UniProt P11362); assay: Inhibition of FGFR1 at 10 uM
[15] = target: T1, Vascular endothelial growth factor receptor 2; assay: Binding affinity to VEGFR2 at IC50 in presence of ATP; outline: as §1
[16] = Inhibition of PKA at 10 uM
[17] = target: Cyclin-dependent kinase 1 (Homo sapiens) (UniProt P06493); assay: Inhibition of Cdk1 at 10 uM
Cyclin-dependent kinase 1 (Homo sapiens), sequence (P06493 whole entry, looked up): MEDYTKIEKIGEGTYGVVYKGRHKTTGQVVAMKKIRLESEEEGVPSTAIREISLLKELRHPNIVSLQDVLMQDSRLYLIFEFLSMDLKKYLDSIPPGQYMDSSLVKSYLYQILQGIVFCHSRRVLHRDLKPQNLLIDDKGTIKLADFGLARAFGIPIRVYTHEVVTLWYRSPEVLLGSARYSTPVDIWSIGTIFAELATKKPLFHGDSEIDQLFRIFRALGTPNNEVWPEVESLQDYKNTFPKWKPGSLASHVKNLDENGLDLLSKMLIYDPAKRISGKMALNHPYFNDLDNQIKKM

[18] = target: Macrophage-stimulating protein receptor (Homo sapiens) (UniProt Q04912); assay: Inhibition of Ron at 10 uM
Macrophage-stimulating protein receptor (Homo sapiens), sequence (Q04912 25-304 limits assumed): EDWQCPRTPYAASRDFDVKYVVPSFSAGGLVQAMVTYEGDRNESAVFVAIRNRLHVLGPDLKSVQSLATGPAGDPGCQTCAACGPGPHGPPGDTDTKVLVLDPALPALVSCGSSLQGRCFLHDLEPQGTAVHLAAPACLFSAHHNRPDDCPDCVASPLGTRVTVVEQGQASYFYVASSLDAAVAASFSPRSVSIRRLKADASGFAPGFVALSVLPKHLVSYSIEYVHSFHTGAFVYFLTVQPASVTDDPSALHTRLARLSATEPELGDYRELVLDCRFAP
Macrophage-stimulating protein receptor (Homo sapiens), sequence (Q04912 310-1400 limits assumed): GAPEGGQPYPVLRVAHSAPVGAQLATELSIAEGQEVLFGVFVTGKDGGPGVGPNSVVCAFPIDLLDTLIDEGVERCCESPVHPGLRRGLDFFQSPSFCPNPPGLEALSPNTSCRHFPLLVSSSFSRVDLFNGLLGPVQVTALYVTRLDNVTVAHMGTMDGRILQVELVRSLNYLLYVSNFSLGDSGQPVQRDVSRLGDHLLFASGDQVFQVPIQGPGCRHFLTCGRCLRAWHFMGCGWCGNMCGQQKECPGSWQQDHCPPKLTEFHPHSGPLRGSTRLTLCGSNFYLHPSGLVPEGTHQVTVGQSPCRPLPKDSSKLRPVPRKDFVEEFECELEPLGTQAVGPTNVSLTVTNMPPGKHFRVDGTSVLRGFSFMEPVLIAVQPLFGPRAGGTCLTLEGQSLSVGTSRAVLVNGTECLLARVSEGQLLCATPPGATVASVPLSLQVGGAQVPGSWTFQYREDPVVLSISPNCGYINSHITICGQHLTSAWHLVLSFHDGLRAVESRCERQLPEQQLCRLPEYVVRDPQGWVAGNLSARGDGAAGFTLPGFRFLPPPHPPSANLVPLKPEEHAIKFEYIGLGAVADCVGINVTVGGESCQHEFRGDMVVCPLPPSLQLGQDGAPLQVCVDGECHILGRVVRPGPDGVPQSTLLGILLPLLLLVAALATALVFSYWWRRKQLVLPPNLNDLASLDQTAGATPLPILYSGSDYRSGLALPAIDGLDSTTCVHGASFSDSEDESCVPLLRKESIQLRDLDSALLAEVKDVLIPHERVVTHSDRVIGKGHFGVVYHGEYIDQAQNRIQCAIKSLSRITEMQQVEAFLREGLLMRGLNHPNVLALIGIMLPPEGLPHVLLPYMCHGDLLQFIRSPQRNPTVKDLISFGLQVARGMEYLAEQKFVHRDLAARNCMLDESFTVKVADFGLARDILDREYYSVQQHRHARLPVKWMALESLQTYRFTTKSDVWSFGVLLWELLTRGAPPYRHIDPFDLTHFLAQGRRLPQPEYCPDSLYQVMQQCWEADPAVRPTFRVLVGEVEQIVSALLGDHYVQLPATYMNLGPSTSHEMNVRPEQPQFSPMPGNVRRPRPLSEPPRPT

[19] = target: Vascular endothelial growth factor receptor 1 (Homo sapiens, UniProt P17948); assay: Inhibition of VEGFR1 by HTRF assay
[20] = target: Insulin receptor (Homo sapiens) (UniProt P06213); assay: Inhibition of IR at 10 uM
[21] = target: T2, Aurora kinase A (Homo sapiens) (UniProt O14965); assay: Inhibition of Aurora A at 10 uM
T2 sequence (whole entry): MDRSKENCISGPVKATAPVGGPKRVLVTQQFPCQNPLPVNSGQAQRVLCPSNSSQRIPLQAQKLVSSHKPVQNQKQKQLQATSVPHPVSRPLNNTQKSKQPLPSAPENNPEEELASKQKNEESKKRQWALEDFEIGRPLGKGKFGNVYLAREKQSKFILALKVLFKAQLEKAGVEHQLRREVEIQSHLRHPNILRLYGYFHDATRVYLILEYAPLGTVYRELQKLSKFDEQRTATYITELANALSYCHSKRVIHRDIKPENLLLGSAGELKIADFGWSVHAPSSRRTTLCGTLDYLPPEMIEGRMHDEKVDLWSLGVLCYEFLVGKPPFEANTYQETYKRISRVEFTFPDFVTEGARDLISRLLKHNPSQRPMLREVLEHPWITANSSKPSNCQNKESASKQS

[22] = target: T1, Vascular endothelial growth factor receptor 2; assay: Inhibition of VEGFR2 by HTRF assay in presence of 2 uM ATP
Outline: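 HTRF kinase assay with KDR enzyme (3–4 ng) and biotinylated pGAT substrate. ATP added to start, 45 min at RT. Stopped with EDTA/KF buffer plus Eu-cryptate anti-phosphotyrosine antibody, 2 h RT, then HTRF read. IC50 from 10-point log concentration curves, mean of at least two duplicate runs.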

[23] = Inhibition of Bcr-Abl T315 mutant at 10 uM

inhibition [1] [%]	inhibition [2] [%]	inhibition [3] [%]	inhibition [4] [%]	inhibition [5] [%]	inhibition [6] [%]	inhibition [7] [%]	inhibition [8] [%]	inhibition [9] [%]	IC50 [10] [nM]	inhibition [11] [%]	Ki [12] [nM]	inhibition [13] [%]	inhibition [14] [%]	Ki [15] [nM]	inhibition [16] [%]	inhibition [17] [%]	inhibition [18] [%]	IC50 [19] [nM]	inhibition [20] [%]	SMILES	further results
< 30	< 30	< 30	< 30	< 30	< 30	< 30	< 30	< 30	96	< 30	80	< 30	< 30	90	< 30	< 30	< 30	66	< 30	FC(F)(F)c1cccc(-n2cc(-c3ccccc3NCc3ccncc3)nn2)c1	inhibition [21]: < 30%; IC50 [22]: 51 nM; inhibition [23]: < 30%
< 30	< 30	< 30	< 30	< 30	< 30	< 30	< 30	< 30	150	< 30	140	< 30	< 30	160	< 30	< 30	< 30	130	< 30	CC(C)c1cccc(-n2cc(-c3ccccc3NCc3ccncc3)nn2)c1	inhibition [21]: < 30%; IC50 [22]: 110 nM; inhibition [23]: < 30%
